# Assay results taken from ChEMBL document CHEMBL5329156, “Discovery and development of novel substituted monohydrazides as potent antifungal agents” (RSC Med Chem, 2023).
# Calls of active or inactive are those of the source. The calls are words filed in the database; no cut-off is given here.
# What was measured:
# Clavispora lusitaniae = assay: Antifungal activity against Clavispora lusitaniae AR Bank # 398 assessed as fungal growth inhibition by double dilution method; format: functional
# Summary of the method: (§1)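 Broth microdilution after CLSI M27-A3/M38-A2 with minor changes. Single colony grown overnight in YPD at 35 °C, 200 rpm. Compound final range 0.06-31.3 µg/mL; incubated 48 h at 35 °C.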
# Aspergillus fumigatus [1] = assay: Antifungal activity against Aspergillus fumigatus NRRL 6113 assessed as fungal growth inhibition by double dilution method; format: functional
# Candida albicans [2] = assay: Antifungal activity against itraconazole/fluconazole resistant Candida albicans ATCC 90819 assessed as fungal growth inhibition by double dilution method; format: functional
# Summary of the method: (§2)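 Broth microdilution after CLSI M27-A3/M38-A2 with minor modifications. A single colony was grown overnight in YPD at 35 °C with shaking at 200 rpm. Cells were mixed 1:1 with compound (final 0.06-31.3 µg/mL, from DMSO stocks) and incubated 48 h at 35 °C.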
# [Candida] auris [3] = Antifungal activity against Candida auris AR Bank # 382 assessed as fungal growth inhibition by double dilution method; format: functional; details: Candidozyma auris; summary of the method: as §1
# Candida duobushaemulonii [4] = assay: Antifungal activity against Candida duobushaemulonii AR Bank # 394 assessed as fungal growth inhibition by double dilution method; format: functional; details: Candidozyma duobushaemuli; summary of the method: as §1
# Saccharomyces cerevisiae [5] = assay: Antifungal activity against Saccharomyces cerevisiae AR Bank # 400 assessed as fungal growth inhibition by double dilution method; format: functional; summary of the method: as §1
# [Candida] auris [6] = Antifungal activity against Candida auris AR Bank # 390 assessed as fungal growth inhibition by double dilution method; format: functional; details: Candidozyma auris; summary of the method: as §1
# Pichia kudriavzevii [7] = assay: Antifungal activity against Pichia kudriavzevii AR Bank # 397 assessed as fungal growth inhibition by double dilution method; format: functional; summary of the method: as §1
# [Candida] auris [8] = Antifungal activity against Candida auris AR Bank # 386 assessed as fungal growth inhibition by double dilution method; format: functional; details: Candidozyma auris; summary of the method: as §1
# Candida duobushaemulonii [9] = assay: Antifungal activity against Candida duobushaemulonii AR Bank # 392 assessed as fungal growth inhibition by double dilution method; format: functional; details: Candidozyma duobushaemuli; summary of the method: as §1
# Aspergillus nidulans = assay: Antifungal activity against Aspergillus nidulans ATCC 38163 assessed as fungal growth inhibition by double dilution method; format: functional
# [Candida] auris [10] = Antifungal activity against Candida auris AR Bank # 384 assessed as fungal growth inhibition by double dilution method; format: functional; details: Candidozyma auris; summary of the method: as §1
# [Candida] auris [11] = Antifungal activity against Candida auris AR Bank # 388 assessed as fungal growth inhibition by double dilution method; format: functional; details: Candidozyma auris; summary of the method: as §1
# Candida albicans [12] = assay: Antibiofilm activity against Candida albicans ATCC 10231 assessed as reduction in biofilm production at 1.96 to 3.9 microg/ml by biofilm formation assay; format: functional, organism-based; details: dose 1.96-3.9 µg/ml
# HEK293 = assay: Cytotoxicity against human HEK-293 cells assessed as reduction in cell viability at 31.3 microg/ml; format: toxicity, cell-based; details: dose 31.3 µg/ml
# Summary of the method: (§3)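 Cells in DMEM with 10% FBS and 1% Pen/Strep, seeded at 10,000 cells/well and held overnight at 37 °C, 5% CO2. Compounds added at final 31.3-0.12 µg/mL (0.05% DMSO vehicle) for 24 h. Resazurin then added for 6 h; fluorescence read at ex 560/em 590. Triton X-100 1% as positive control; values normalized to vehicle. Run in quadruplicate.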
# Candida albicans [13] = assay: Antifungal activity against Candida albicans ATCC 10231 assessed as fungal growth inhibition by double dilution method; format: functional; summary of the method: as §1
# [Candida] auris [14] = Antifungal activity against Candida auris AR Bank # 383 assessed as fungal growth inhibition by double dilution method; format: functional; details: Candidozyma auris; summary of the method: as §1
# Aspergillus fumigatus [15] = assay: Antifungal activity against Aspergillus fumigatus NRRL 163 assessed as fungal growth inhibition by double dilution method; format: functional
# Aspergillus flavus = assay: Antifungal activity against Aspergillus flavus ATCC MYA-3631 assessed as fungal growth inhibition by double dilution method; format: functional
# Candida albicans [16] = assay: Antifungal activity against itraconazole/fluconazole resistant Candida albicans ATCC MYA-1237 assessed as fungal growth inhibition by double dilution method; format: functional; summary of the method: as §2
# [Candida] auris [17] = Antifungal activity against Candida auris AR Bank # 381 assessed as fungal growth inhibition by double dilution method; format: functional; details: Candidozyma auris; summary of the method: as §1
# Candida albicans [18] = assay: Antifungal activity against Candida albicans ATCC 64124 assessed as fungal growth inhibition by double dilution method; format: functional; summary of the method: as §2
# Candida albicans [19] = assay: Antifungal activity against itraconazole/fluconazole susceptible Candida albicans ATCC MYA-2310 assessed as fungal growth inhibition by double dilution method; format: functional; summary of the method: as §2
# Aspergillus fumigatus [20] = assay: Antifungal activity against Aspergillus fumigatus NRRL 5109 assessed as fungal growth inhibition by double dilution method; format: functional
# Aspergillus terreus = assay: Antifungal activity against Aspergillus terreus ATCC MYA-3633 assessed as fungal growth inhibition by double dilution method; format: functional
# Saccharomyces cerevisiae [21] = assay: Antifungal activity against Saccharomyces cerevisiae AR Bank # 399 assessed as fungal growth inhibition by double dilution method; format: functional; summary of the method: as §1
# Candida albicans [22] = assay: Antifungal activity against itraconazole/fluconazole resistant Candida albicans ATCC MYA-1003 assessed as fungal growth inhibition by double dilution method; format: functional; summary of the method: as §2
# J774.A1 = assay: Cytotoxicity against J774A.1 cells assessed as reduction in cell viability at 31.3 microg/ml; format: toxicity, cell-based; details: mouse, dose 31.3 µg/ml; summary of the method: as §3
# Nakaseomyces glabratus [23] = assay: Antifungal activity against Candida glabrata ATCC 2001 assessed as fungal growth inhibition by double dilution method; format: functional; summary of the method: as §1
# Pichia kudriavzevii [24] = assay: Antifungal activity against Pichia kudriavzevii ATCC 6258 assessed as fungal growth inhibition by double dilution method; format: functional; summary of the method: as §1
# [Candida] auris [25] = Antifungal activity against Candida auris AR Bank # 389 assessed as fungal growth inhibition by double dilution method; format: functional; details: Candidozyma auris; summary of the method: as §1
# Nakaseomyces glabratus [26] = assay: Antifungal activity against Candida glabrata ATCC 22019 assessed as fungal growth inhibition by double dilution method; format: functional; summary of the method: as §1
# [Candida] auris [27] = Antifungal activity against Candida auris AR Bank # 0390 assessed as fungal growth inhibition by double dilution method; format: functional; details: Candidozyma auris; summary of the method: as §1
# Candida duobushaemulonii [28] = assay: Antifungal activity against Candida duobushaemulonii AR Bank # 391 assessed as fungal growth inhibition by double dilution method; format: functional; details: Candidozyma duobushaemuli; summary of the method: as §1
# [Candida] auris [29] = Antifungal activity against Candida auris AR Bank # 0384 assessed as fungal growth inhibition by double dilution method; format: functional; details: Candidozyma auris; summary of the method: as §1
# [Candida] haemuloni [30] = Antifungal activity against Candida haemulonii AR Bank # 393 assessed as fungal growth inhibition by double dilution method; format: functional; details: Candidozyma haemuli; summary of the method: as §1
# Candida albicans [31] = assay: Antifungal activity against itraconazole/fluconazole susceptible Candida albicans ATCC MYA-2876 assessed as fungal growth inhibition by double dilution method; format: functional; summary of the method: as §2
# [Candida] auris [32] = Antifungal activity against Candida auris AR Bank # 387 assessed as fungal growth inhibition by double dilution method; format: functional; details: Candidozyma auris; summary of the method: as §1
# Cryptococcus neoformans = assay: Antifungal activity against Cryptococcus neoformans ATCC MYA-895 assessed as fungal growth inhibition by double dilution method; format: functional; summary of the method: as §1
# Kodamaea ohmeri = assay: Antifungal activity against Kodamaea ohmeri AR Bank # 396 assessed as fungal growth inhibition by double dilution method; format: functional; summary of the method: as §1
# [Candida] haemuloni [33] = Antifungal activity against Candida haemulonii AR Bank # 395 assessed as fungal growth inhibition by double dilution method; format: functional; details: Candidozyma haemuli; summary of the method: as §1
# [Candida] auris [34] = Antifungal activity against Candida auris AR Bank # 385 assessed as fungal growth inhibition by double dilution method; format: functional; details: Candidozyma auris; summary of the method: as §1
smiles,measurement,setting,value
O=C(NNc1ccc(F)cc1)c1ccccn1,MIC,Clavispora lusitaniae,1.95 µg/mL
same,MIC,Aspergillus fumigatus [1],15.6 µg/mL
same,MIC,Candida albicans [2],0.98 µg/mL
same,MIC,[Candida] auris [3],1.95 µg/mL
same,MIC,Candida duobushaemulonii [4],0.24 µg/mL
same,MIC,Saccharomyces cerevisiae [5],1.95 µg/mL
same,MIC,[Candida] auris [6],0.98 µg/mL
same,MIC,Pichia kudriavzevii [7],0.24 µg/mL
same,MIC,[Candida] auris [8],0.49 µg/mL
same,MIC,Candida duobushaemulonii [9],0.49 µg/mL
same,MIC,Aspergillus nidulans,0.49 µg/mL
same,MIC,[Candida] auris [10],3.9 µg/mL
same,MIC,[Candida] auris [11],0.98 µg/mL
same,Activity,Candida albicans [12],Active
same,Activity,HEK293,Non-Toxic
same,MIC,Candida albicans [13],0.12 µg/mL
same,MIC,[Candida] auris [14],1.95 µg/mL
same,MIC,Aspergillus fumigatus [15],31.3 µg/mL
same,MIC,Aspergillus flavus,31.3 µg/mL
same,MIC,Candida albicans [16],1.95 µg/mL
same,MIC,[Candida] auris [17],0.98 µg/mL
same,MIC,Candida albicans [18],0.98 µg/mL
same,MIC,Candida albicans [19],1.95 µg/mL
same,MIC,Aspergillus fumigatus [20],7.8 µg/mL
same,MIC,Aspergillus terreus,1.95 µg/mL
same,MIC,Saccharomyces cerevisiae [21],3.9 µg/mL
same,MIC,Candida albicans [22],0.49 µg/mL
same,Activity,J774.A1,Non-Toxic
same,MIC,Nakaseomyces glabratus [23],1.95 µg/mL
same,MIC,Pichia kudriavzevii [24],0.12 µg/mL
same,MIC,[Candida] auris [25],0.49 µg/mL
same,MIC,Nakaseomyces glabratus [26],1.95 µg/mL
same,MIC,[Candida] auris [27],0.98 µg/mL
same,MIC,Candida duobushaemulonii [28],0.49 µg/mL
same,MIC,[Candida] auris [29],3.9 µg/mL
same,MIC,[Candida] haemuloni [30],0.24 µg/mL
same,MIC,Candida albicans [31],3.9 µg/mL
same,MIC,[Candida] auris [32],0.98 µg/mL
same,MIC,Cryptococcus neoformans,0.24 µg/mL
same,MIC,Kodamaea ohmeri,0.24 µg/mL
same,MIC,[Candida] haemuloni [33],0.12 µg/mL
same,MIC,[Candida] auris [34],0.98 µg/mL
